Reference: ChEMBL document CHEMBL4811322, “Impact of α-modifications on the activity of triazole bisphosphonates as geranylgeranyl diphosphate synthase inhibitors” (Bioorg Med Chem, 2021)
Active and inactive are the calls of the source. The calls are words filed in the database; no cut-off is given here.

What was measured:
[1] = biological target: T1, Geranylgeranyl pyrophosphate synthase (Homo sapiens, UniProt O95749); experiment: Inhibition of recombinant GGDPS (unknown origin) using FPP and [14C] IPP as substrate preincubated for 10 mins followed by substrate addition measured after 30 mins by liquid scintillation counting method
T1 sequence (O95749 whole entry): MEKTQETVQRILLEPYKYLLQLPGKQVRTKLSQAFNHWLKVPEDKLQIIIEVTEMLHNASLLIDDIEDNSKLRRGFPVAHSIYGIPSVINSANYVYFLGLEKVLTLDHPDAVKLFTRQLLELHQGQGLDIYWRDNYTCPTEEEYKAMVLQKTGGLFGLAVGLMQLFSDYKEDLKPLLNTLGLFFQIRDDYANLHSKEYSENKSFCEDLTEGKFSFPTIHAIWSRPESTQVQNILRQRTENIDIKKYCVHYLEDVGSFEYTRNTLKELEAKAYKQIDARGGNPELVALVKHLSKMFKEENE
Method in brief: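 In the enzyme assay, each compound was tested in duplicate at multiple concentrations, with three independent experiments. IC50 values were derived from concentration-response curve analysis.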

RPMI-8226 = experiment: Cytotoxicity against human RPMI-8226 cells assessed as decrease in cell viability at 10 to 100 uM measured after 48 hrs by MTT assay; assay type: functional, cell-based; settings: dose 10-100 µM
Method in brief: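 RPMI-8226 myeloma cells seeded at 2.5 × 10^4 cells per 100 μL well and exposed to compound for 48 h, then MTT read-out. Absorbance of solvent-only control cells set as 100% MTT activity. Data expressed as percentage of control, mean ± SD, n=4.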

[2] = biological target: T2, Geranylgeranyl pyrophosphate synthase (Homo sapiens) (UniProt O95749); experiment: Inhibition of GGDPS in human RPMI-8226 cells assessed as lowest effective concentration required to show unmodified Rap1a band up to 100 uM after 48 hrs by immunoblot analysis; assay type: cell-based; settings: dose microM <=100, time 48.0 hrs
T2 sequence (whole entry): T1 sequence (O95749 whole entry)
Method in brief: (§1)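 LEC is the lowest concentration giving both a visible unmodified Rap1a band and a statistically significant rise in lambda light chain (ELISA, two-tailed t-test, p<0.05). RPMI-8226 cells were treated for 48 h. The Rap1a antibody detects only unmodified Rap1a, with β-tubulin as loading control. Lysates were made in RIPA buffer and normalised by BCA.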

[3] = biological target: T2, Geranylgeranyl pyrophosphate synthase (Homo sapiens); experiment: Inhibition of GGDPS in human RPMI-8226 cells assessed as lowest effective concentration required to show unmodified Rap1a band after 48 hrs by immunoblot analysis; assay type: cell-based; method in brief: as §1
[4] = biological target: T2, Geranylgeranyl pyrophosphate synthase (Homo sapiens); experiment: Inhibition of GGDPS in human RPMI-8226 cells assessed as increase in intracellular lambda chain level after 48 hrs by ELISA; assay type: cell-based
Method in brief: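 Intracellular lambda light chain was quantified by ELISA in the same 48 h RPMI-8226 lysates prepared for immunoblotting, with lovastatin 10 μM as positive control. Values are percentage of untreated control, mean ± SD, n=3. Two-tailed t-test against untreated cells, significance at p<0.05.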

[5] = biological target: T2, Geranylgeranyl pyrophosphate synthase (Homo sapiens); experiment: Inhibition of GGDPS in human RPMI-8226 cells assessed as disruption of farnesylation at 0.1 to 1 uM measured after 48 hrs by immunoblot analysis; assay type: cell-based; settings: dose 0.1-1 µM
Method in brief: (§2)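 H-Ras farnesylation was checked by immunoblot after RPMI-8226 cells (ATCC) were exposed to compound for 48 h, with lovastatin 10 μM as positive control. Whole-cell RIPA lysates with protease/phosphatase inhibitors were protein-normalised by BCA, run on SDS-PAGE and transferred to PVDF. Blots were probed for H-Ras with β-tubulin as loading control and detected with HRP secondary/ECL. Gels are representative of three independent studies.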

[6] = biological target: T2, Geranylgeranyl pyrophosphate synthase (Homo sapiens); experiment: Inhibition of GGDPS in human RPMI-8226 cells assessed as disruption of farnesylation at 0.05 to 0.5 uM measured after 48 hrs by immunoblot analysis; assay type: cell-based; settings: dose 0.05-0.5 µM; method in brief: as §2

| SMILES | IC50 [1] [nM] | Activity (RPMI-8226) | inhibition [2] | LED [3] [µM] | inhibition [4] | inhibition [5] | inhibition [6] |
| --- | --- | --- | --- | --- | --- | --- | --- |
| C=C(Cc1cn(C/C=C(\C)CCC=C(C)C)nn1)P(=O)(O)O | > 100000 | inactive | inactive | – | – | – | – |
| CC(C)=CCC/C(C)=C/Cn1cc(CC(CN)(P(=O)(O)O)P(=O)(O)O)nn1 | 2000 | Active | – | 0.5 | – | – | – |
| CC(C)=CCC/C(C)=C/Cn1cc(CC(F)(P(=O)(O)O)P(=O)(O)O)nn1 | 3000 | Active | – | 0.25 | Active | inactive | – |
| CC(C)=CCC/C(C)=C/Cn1cc(C=C(P(=O)(O)O)P(=O)(O)O)nn1 | 2700 | Active | – | 0.25 | – | inactive | – |
| CC(C)=CCC/C(C)=C/Cn1cc(C2CC2(P(=O)(O)O)P(=O)(O)O)nn1 (stereo not given) | 1600 | Active | – | 0.5 | – | inactive | – |
| CC(C)=CCC/C(C)=C/Cn1cc(CCP(=O)(O)O)nn1 | > 100000 | inactive | inactive | – | – | – | – |
| CC(C)=CCC/C(C)=C/Cn1cc(CC(C)(P(=O)(O)O)P(=O)(O)O)nn1 | 1300 | – | – | 0.1 | – | – | – |
| CC(C)=CCC/C(C)=C/Cn1cc(CC(O)(P(=O)(O)O)P(=O)(O)O)nn1 | – | Active | – | 0.1 | – | – | inactive |
| CC(C)=CCC/C(C)=C/Cn1cc(CC(P(=O)(O)O)P(=O)(O)O)nn1 | – | – | – | 0.5 | – | – | – |
| CCC(Cc1cn(C/C=C(\C)CCC=C(C)C)nn1)(P(=O)(O)O)P(=O)(O)O | 5900 | – | – | 2.5 | – | – | – |
